Measurements from different studies.
Protocols differ between the studies behind these lines.
Organism: Plasmodium falciparum
Read-out: parasite growth

CO[C@H]1/C=C/O[C@@]2(C)Oc3c(C)c(O)c4c(O)c(c(/C=N/N5CCN(C)CC5)c(O)c4c3C2=O)NC(=O)/C(C)=C\C=C\[C@H](C)[C@H](O)[C@@H](C)[C@@H](O)[C@@H](C)[C@H](OC(C)=O)[C@@H]1C  IC50 (DD2; drug-resistant strain, blood stage): 573 nM
Cc1cc(F)cc(C)c1NC(=N)CC(O)c1cc2c(F)cc(F)cc2c2cc(C(F)(F)F)ccc12 (stereo not shown)  IC50 (ELISA; 3D7; 72 h; blood stage): 11.6 nM
COc1cc(/C=C/C(=O)C(=Cc2cccc(O)c2)C(=O)/C=C/c2ccc(O)c(OC)c2)ccc1O  EC50 (K1; drug-resistant strain, blood stage): 11000 nM
C[C@@H]1CC[C@H]2[C@@H](C)C(=O)O[C@@H]3O[C@@]4(C)CC[C@@H]1[C@]32OO4  IC50 (SYBR Green; 3D7; blood stage): 19.5 nM
C[C@@H]1CC[C@H]2[C@@H](C)C(=O)O[C@@H]3O[C@@]4(C)CC[C@@H]1[C@]32OO4  IC50 (DD2; 72 h; drug-resistant strain, blood stage): 9.1 nM
COc1cc(/C=C2\CC/C(=C\c3ccc(O)c(OC)c3)C2=O)ccc1O  EC50 (K1; drug-resistant strain, blood stage): 1470 nM
CCN1CCN(Cc2ccc(Nc3nc4ccc(Oc5ccnc(NC(=O)C6CCN(C)CC6)c5)cc4n3C)cc2C(F)(F)F)CC1  IC50 (flow cytometry; DD2; 72 h; blood stage): 55.7 nM
N=C(N)N/N=C/c1c(Cl)cccc1Cl  IC50 (K1; drug-resistant strain, blood stage): 931 nM
COc1cc(/C=C/C(=O)/C=C/c2ccc(O)c(OC)c2)ccc1O  EC50 (K1; drug-resistant strain, blood stage): 2530 nM
N=C(CC(O)c1cc2c(F)cc(F)cc2c2cc(C(F)(F)F)ccc12)Nc1ccc(-c2ccc(F)cc2)cc1 (stereo not shown)  IC50 (ELISA; 3D7; 72 h; blood stage): 8.1 nM
CCCCCCCCNC(C)C(O)c1ccc(SC(C)C)cc1 (stereo not shown)  IC50 (DD2; drug-resistant strain, blood stage): 62.5 nM
N=C(CC(O)c1cc2c(F)cc(F)cc2c2cc(C(F)(F)F)ccc12)N1CCC(F)(F)CC1 (stereo not shown)  IC50 (ELISA; 3D7; 72 h; blood stage): 14.4 nM
CCN(CC)CCCC(C)Nc1ccnc2cc(Cl)ccc12 (stereo not shown)  IC50 (K1; drug-resistant strain): 91.2 nM
CCCCN(CCCC)C(=N)CC(O)c1cc2c(F)cc(F)cc2c2cc(C(F)(F)F)ccc12 (stereo not shown)  IC50 (ELISA; 3D7; 72 h; blood stage): 1110 nM
CCN(CC)CCCC(C)Nc1ccnc2cc(Cl)ccc12 (stereo not shown)  EC50 (K1; drug-resistant strain, blood stage): 530 nM
CC(C)(C)CNC(=N)CC(O)c1cc2c(F)cc(F)cc2c2cc(C(F)(F)F)ccc12 (stereo not shown)  IC50 (ELISA; 3D7; 72 h; blood stage): 6020 nM
CO[C@H]1C[C@H](O[C@@H]2/C(C)=C/C[C@@H]3C[C@@H](C[C@]4(CC[C@H](C)[C@@H](C5CCCCC5)O4)O3)OC(=O)[C@@H]3C=C(C)/C(=N/O)[C@H]4OC/C(=C\C=C\[C@@H]2C)[C@]43O)O[C@@H](C)[C@@H]1O  IC50 (DD2; drug-resistant strain, blood stage): 179 nM
N=C(CC(O)c1cc2c(F)cc(F)cc2c2cc(C(F)(F)F)ccc12)Nc1ccc(N2CCC(F)(F)CC2)cc1 (stereo not shown)  IC50 (ELISA; 3D7 DD2; blood stage): ~32 nM
COc1cc(/C=C/C(=O)C(=Cc2ccc(O)cc2)C(=O)/C=C/c2ccc(O)c(OC)c2)ccc1O  EC50 (K1; drug-resistant strain, blood stage): 13300 nM
